# Assay results as given in ChEMBL document CHEMBL2176962, “Repositioning HIV-1 integrase inhibitors for cancer therapeutics: 1,6-naphthyridine-7-carboxamide as a promising scaffold with drug-like properties” (J Med Chem, 2012).
# Tests used:
# [1] = target: Proto-oncogene tyrosine-protein kinase Src (Homo sapiens) (UniProt P12931); assay: Inhibition of SRC at 10 uM incubated for 60 mins using poly(Glu,Tyr)4:1 substrate and 10 uM ATP by ELISA
# Procedure, shortened: (§1)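 ELISA with Poly(Glu,Tyr)4:1 (20 μg/mL) precoated as substrate and 10 μM ATP, in 50 mM HEPES pH 7.4, 20 mM MgCl2, 0.1 mM MnCl2, 0.2 mM Na3VO4, 1 mM DTT. Compound was tested at 10 μM, in duplicate. Kinase reaction ran 60 min at 37 °C. Phosphotyrosine was detected with PY99 and HRP anti-mouse IgG, developed with o-phenylenediamine/H2O2, stopped with H2SO4 and read at 492 nm. Inhibition = [1 − A492 treated/A492 control] × 100%. References: lapatinib (ErbB2) and PP2 (Src), each at 10 μM.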
# [2] = system: LNCaP; assay: Cytotoxicity against human LNCAP cells incubated for 72 hrs by MTT assay; assay type: functional, cell-based
# Procedure, shortened: (§2)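 Cells were kept in DMEM (MDA-MB-435, MCF7, LNCaP) or RPMI (HT29, HCT116) with 10% heat-inactivated FBS and 2 mM L-glutamine, subconfluent and in exponential growth. They were seeded, allowed to adhere overnight, then exposed continuously to compound (10 mM DMSO stock) for 72 h. MTT was added to 0.3 mg/mL final for 3–4 h at 37 °C, formazan was dissolved in DMSO, and absorbance was read at 570 nm. Runs were in triplicate; IC50 came from log concentration versus percent cell kill.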
# [3] = system: HT-29; assay: Cytotoxicity against human HT-29 cells incubated for 72 hrs by MTT assay; assay type: functional, cell-based; conditions: HT-29, 72 h; procedure, shortened: as §2
# [4] = system: MCF7; assay: Cytotoxicity against human MCF7 cells incubated for 72 hrs by MTT assay; assay type: functional, cell-based; conditions: MCF7, 72 h; procedure, shortened: as §2
# [5] = system: SK-BR-3; assay: Cytotoxicity against human SKBR3 cells incubated for 72 hrs by MTT assay; assay type: functional, cell-based; conditions: SK-BR-3, 72 h
# [6] = system: HCT-116; assay: Cytotoxicity against p53 expressing human HCT116 cells incubated for 72 hrs by MTT assay; assay type: functional, cell-based; conditions: HCT-116, 72 h; procedure, shortened: as §2
# [7] = system: HCT-116; assay: Cytotoxicity against p53 deficient human HCT116 cells incubated for 72 hrs by MTT assay; assay type: functional, cell-based; conditions: HCT-116, 72 h; procedure, shortened: as §2
# [8] = system: MDA-MB-435; assay: Cytotoxicity against human MDA-MB-435 cells incubated for 72 hrs by MTT assay; assay type: functional, cell-based; conditions: MDA-MB-435, 72 h; procedure, shortened: as §2
# [9] = target: Vascular endothelial growth factor receptor 2 (Homo sapiens) (UniProt P35968); conditions: at 10 µM
# Vascular endothelial growth factor receptor 2 (Homo sapiens), sequence (P35968 whole entry): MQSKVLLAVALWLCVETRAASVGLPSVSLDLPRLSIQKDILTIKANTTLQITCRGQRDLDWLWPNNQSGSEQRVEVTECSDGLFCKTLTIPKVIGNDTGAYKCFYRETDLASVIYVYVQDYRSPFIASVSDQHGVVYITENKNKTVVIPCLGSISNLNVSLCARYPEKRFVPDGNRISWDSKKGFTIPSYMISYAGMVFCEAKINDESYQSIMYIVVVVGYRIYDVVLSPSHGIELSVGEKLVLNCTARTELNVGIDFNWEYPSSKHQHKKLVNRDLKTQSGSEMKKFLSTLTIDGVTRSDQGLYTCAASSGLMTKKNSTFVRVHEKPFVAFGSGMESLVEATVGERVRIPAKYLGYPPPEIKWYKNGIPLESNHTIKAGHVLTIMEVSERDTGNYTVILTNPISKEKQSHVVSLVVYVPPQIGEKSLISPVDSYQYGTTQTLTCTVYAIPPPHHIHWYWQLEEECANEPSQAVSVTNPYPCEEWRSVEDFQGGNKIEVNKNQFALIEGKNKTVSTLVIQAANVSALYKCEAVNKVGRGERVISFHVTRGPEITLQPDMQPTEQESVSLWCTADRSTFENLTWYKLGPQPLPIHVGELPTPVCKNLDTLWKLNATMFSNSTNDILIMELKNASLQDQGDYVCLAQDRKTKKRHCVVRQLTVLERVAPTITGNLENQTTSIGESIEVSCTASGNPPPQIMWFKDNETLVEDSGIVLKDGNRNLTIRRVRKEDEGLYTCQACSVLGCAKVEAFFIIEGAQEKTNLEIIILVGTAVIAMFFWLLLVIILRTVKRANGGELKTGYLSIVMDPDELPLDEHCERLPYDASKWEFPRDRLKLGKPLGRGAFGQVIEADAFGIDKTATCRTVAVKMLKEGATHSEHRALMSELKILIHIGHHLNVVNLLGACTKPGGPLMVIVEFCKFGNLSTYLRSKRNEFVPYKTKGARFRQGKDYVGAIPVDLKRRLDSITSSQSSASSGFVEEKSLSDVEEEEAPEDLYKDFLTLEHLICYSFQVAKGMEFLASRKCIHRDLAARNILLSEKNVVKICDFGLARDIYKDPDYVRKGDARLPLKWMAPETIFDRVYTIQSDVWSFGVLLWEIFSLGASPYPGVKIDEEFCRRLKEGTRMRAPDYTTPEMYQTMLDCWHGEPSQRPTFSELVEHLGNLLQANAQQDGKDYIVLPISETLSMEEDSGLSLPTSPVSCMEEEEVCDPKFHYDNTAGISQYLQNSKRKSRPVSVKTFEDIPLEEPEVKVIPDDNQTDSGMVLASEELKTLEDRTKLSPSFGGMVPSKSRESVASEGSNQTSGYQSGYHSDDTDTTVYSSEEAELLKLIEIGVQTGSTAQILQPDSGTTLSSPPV
# [10] = Therapeutic index, ratio of CC50 for human C8166 cells to EC50 for HIV1 3B; assay type: cell-based; conditions: read-out: Ratio CC50/EC50
# Procedure, shortened: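 Therapeutic index was calculated as the C8166 MTT CC50 divided by the HIV-1 IIIB syncytium-reduction EC50.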
# [11] = Toxicity against human C8166 cells incubated for 72 hrs by MTT assay; assay type: cell-based
# Procedure, shortened: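 C8166 cells were seeded with serial compound dilutions in triplicate and incubated at 37 °C, 5% CO2 for 72 h. MTT (5 mg/mL in PBS) was added for 4 h, and formazan was dissolved in 50% DMF-20% SDS. Absorbance was read at 595/630 nm. CC50 was taken from the dose-response curve.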
# [12] = system: Human immunodeficiency virus 1; assay: Antiviral activity against HIV1 3B infected in human C8166 cells assessed as reduction in virus-induced cytopathogenicity measured after 3 days by syncytium reduction assay; assay type: functional, organism-based; conditions: Human immunodeficiency virus 1, 3B, C8166, 72 h
# Procedure, shortened: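 C8166 cells (4 × 10⁵ mL⁻¹), grown in RPMI-1640 with 10% heat-inactivated FCS and kept in log phase, infected with HIV-1 IIIB at MOI 0.06 in the presence of serial compound dilutions. AZT served as positive control. After 3 days, syncytia were counted by inverted microscope. EC50 was derived from percent inhibition of syncytium number relative to infected control.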
# [13] = target: T1, Human immunodeficiency virus type 1 integrase (Human immunodeficiency virus 1, UniProt Q7ZJM1); assay: Inhibition of HIV1 integrase strand transfer activity using [32P]-labeled linear oligonucleotide substrate
# T1 sequence (Q7ZJM1 whole entry): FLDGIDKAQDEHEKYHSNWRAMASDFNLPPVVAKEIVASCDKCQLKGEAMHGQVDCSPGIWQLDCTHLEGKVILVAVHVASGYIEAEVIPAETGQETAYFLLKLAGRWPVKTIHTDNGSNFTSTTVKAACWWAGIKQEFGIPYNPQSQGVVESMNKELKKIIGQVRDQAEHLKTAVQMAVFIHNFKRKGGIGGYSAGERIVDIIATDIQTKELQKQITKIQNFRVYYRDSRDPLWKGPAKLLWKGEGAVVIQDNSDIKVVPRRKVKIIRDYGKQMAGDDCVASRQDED
# [14] = target: T1, Human immunodeficiency virus type 1 integrase; assay: Inhibition of HIV1 integrase 3'-processing activity using [32P]-labeled linear oligonucleotide substrate
# [15] = target: Receptor tyrosine-protein kinase erbB-2 (Homo sapiens) (UniProt P04626); assay: Inhibition of ErbB2 at 10 uM incubated for 60 mins using poly(Glu,Tyr)4:1 substrate and 10 uM ATP by ELISA; procedure, shortened: as §1
# Receptor tyrosine-protein kinase erbB-2 (Homo sapiens), sequence (P04626 whole entry): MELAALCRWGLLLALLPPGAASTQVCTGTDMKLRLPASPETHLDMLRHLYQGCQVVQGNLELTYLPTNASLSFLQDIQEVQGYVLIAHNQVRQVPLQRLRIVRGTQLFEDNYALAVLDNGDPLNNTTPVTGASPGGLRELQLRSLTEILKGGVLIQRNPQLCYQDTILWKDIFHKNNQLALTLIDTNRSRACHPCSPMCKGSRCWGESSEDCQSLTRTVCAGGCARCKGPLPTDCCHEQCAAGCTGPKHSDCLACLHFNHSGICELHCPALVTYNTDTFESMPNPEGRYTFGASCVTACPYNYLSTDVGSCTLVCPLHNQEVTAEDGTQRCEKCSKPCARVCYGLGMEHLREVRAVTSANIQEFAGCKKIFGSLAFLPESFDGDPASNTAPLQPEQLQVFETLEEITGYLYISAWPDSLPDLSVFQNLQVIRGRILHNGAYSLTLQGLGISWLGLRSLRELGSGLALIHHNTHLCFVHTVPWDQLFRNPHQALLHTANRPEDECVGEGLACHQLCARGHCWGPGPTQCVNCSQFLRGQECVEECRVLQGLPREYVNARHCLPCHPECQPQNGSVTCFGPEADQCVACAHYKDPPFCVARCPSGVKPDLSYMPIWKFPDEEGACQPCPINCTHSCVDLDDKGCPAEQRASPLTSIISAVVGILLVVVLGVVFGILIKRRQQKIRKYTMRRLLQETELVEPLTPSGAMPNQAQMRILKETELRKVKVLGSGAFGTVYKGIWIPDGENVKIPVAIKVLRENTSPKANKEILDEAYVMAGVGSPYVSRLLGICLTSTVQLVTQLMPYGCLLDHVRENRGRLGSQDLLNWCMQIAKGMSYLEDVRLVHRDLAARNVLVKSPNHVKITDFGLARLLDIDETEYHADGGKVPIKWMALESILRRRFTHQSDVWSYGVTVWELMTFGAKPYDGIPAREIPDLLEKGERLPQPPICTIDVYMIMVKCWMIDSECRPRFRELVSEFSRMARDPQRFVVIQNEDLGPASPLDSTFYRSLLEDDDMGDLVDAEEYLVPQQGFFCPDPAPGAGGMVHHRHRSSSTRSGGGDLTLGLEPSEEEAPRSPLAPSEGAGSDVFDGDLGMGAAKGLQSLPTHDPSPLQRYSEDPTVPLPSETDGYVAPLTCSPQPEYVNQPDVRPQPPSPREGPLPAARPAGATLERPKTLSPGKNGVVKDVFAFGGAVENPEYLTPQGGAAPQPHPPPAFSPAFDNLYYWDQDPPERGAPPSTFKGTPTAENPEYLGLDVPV
# [16] = system: HEY; assay: Cytotoxicity against human HEY cells incubated for 72 hrs by MTT assay; assay type: functional, cell-based
# Proto-oncogene tyrosine-protein kinase Src (Homo sapiens), sequence (P12931 2-536 limits assumed): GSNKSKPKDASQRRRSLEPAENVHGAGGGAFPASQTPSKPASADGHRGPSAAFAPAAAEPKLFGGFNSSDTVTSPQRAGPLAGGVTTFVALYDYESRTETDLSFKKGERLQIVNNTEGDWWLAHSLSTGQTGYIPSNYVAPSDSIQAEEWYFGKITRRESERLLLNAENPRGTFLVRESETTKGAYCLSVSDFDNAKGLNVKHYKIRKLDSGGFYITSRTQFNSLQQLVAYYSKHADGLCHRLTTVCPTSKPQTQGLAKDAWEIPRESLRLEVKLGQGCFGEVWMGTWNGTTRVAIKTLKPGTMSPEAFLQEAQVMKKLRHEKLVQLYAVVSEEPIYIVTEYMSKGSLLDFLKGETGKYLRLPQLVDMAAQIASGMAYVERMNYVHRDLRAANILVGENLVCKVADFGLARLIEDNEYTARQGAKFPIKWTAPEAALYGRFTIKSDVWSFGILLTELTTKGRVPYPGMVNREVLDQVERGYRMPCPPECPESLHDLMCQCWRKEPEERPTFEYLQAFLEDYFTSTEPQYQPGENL
Compound,inhibition [1] [%],inhibition [9] [%],EC50 [12] [µM],IC50 [13] [µM],IC50 [14] [µM],inhibition [15] [%],IC50 [2] [µM],IC50 [3] [µM],IC50 [4] [µM],IC50 [5] [µM],IC50 [6] [µM],IC50 [7] [µM],IC50 [8] [µM],selectivity ratio [10],CC50 at 72 h [11] [µM],IC50 [16] [µM]
O=C(NCc1ccc(F)cc1)c1nc(NCCc2c[nH]c3ccccc23)c2cccnc2c1O,–,–,0.368,1,14,–,–,–,12,–,–,–,13,114,42,–
Cc1ccc(S(=O)(=O)Oc2c(C(=O)NCc3ccc(F)cc3)nc(Br)c3cccnc23)cc1,–,–,5.01,31,> 111,–,–,–,–,–,> 20,> 20,> 20,6.2,31,–
O=C(NCc1ccc(F)cc1)c1nc(NCCO)c2cccnc2c1O,–,–,0.029,0.3,9.5,–,–,–,–,–,–,–,> 20,3140,91,–
CS(=O)(=O)NCCCN(c1nc(C(=O)NCc2ccc(F)cc2)c(O)c2ncccc12)S(C)(=O)=O,–,–,0.003,0.7,34,–,–,–,> 20,–,15,7,> 20,21300,64,–
N[C@H]1CC[C@H](NC(=O)c2nc(Br)c3cccnc3c2NCc2ccc(F)cc2)CC1,0,–,–,–,–,3,–,–,–,2.8,6.4,–,6.6,–,–,7.1
NCCCNc1c(C(=O)NCc2ccc(F)cc2)ncc2cccnc12,15,10,–,–,–,–,> 10,> 10,> 10,> 10,> 10,> 10,16,–,–,–
N[C@H]1CC[C@H](Nc2c(C(=O)NCc3ccc(F)cc3)nc(N3CCCCS3(=O)=O)c3cccnc23)CC1,–,–,–,–,–,–,8,> 10,13,8.5,> 10,> 10,5,–,–,–
CC(C)(C)OC(=O)N1CCC(Nc2c(C(=O)NCc3ccc(F)cc3)nc(Br)c3cccnc23)CC1,–,–,–,–,–,–,> 10,> 10,> 10,1,> 10,9,20,–,–,–
O=CNCCCCCCNc1nc(C(=O)NCc2ccc(F)cc2)c(O)c2ncccc12,23,–,0.027,0.2,6,11,–,–,19,–,4,6,16,7370,199,–
Nc1cccc(Nc2c(C(=O)NCc3ccc(F)cc3)nc(Br)c3cccnc23)c1,–,–,–,–,–,–,8,> 10,8,> 10,> 10,> 10,8,–,–,–
O=C(NCc1ccc(F)cc1)c1nc(N2CCCCS2(=O)=O)c2cccnc2c1O,13,–,0.005,0.3,11,8,–,–,2,–,2,2,6,26400,132,–
CNCCCNc1c(C(=O)NCc2ccc(F)cc2)nc(Br)c2cccnc12,–,–,–,–,–,–,8,> 10,> 10,1,9,> 10,11,–,–,–
COC(=O)CNc1c(C(=O)NCc2ccc(F)cc2)nc(Br)c2cccnc12,–,–,–,–,–,–,5,> 10,> 10,1,> 10,> 10,10,–,–,–
O=C(NCc1ccc(F)cc1)c1nc(Br)c2cccnc2c1N1CCNCC1,29,4,–,–,–,–,4.5,10,7,6,> 10,> 10,8,–,–,–
O=C(NCc1ccc(F)cc1)c1nc(Br)c2cccnc2c1NCCO,–,–,48.9,69,> 100,–,–,–,–,–,> 20,> 20,> 20,4.8,232,–
CC(C)(C)n1nc(-c2ccc(Cl)cc2)c2c(N)ncnc21,94,–,–,–,–,–,–,–,–,–,–,–,–,–,–,–
CC(C)(C)OC(=O)N1CCN(c2c(C(=O)NCc3ccc(F)cc3)nc(Br)c3cccnc23)CC1,–,–,–,–,–,–,> 10,> 10,> 10,3,> 10,> 10,10,–,–,–
O=C(NCCCNc1c(C(=O)NCc2ccc(F)cc2)nc(Br)c2cccnc12)c1ccccc1,–,–,–,–,–,–,> 10,> 10,2,1,> 10,> 10,> 20,–,–,–
N[C@H]1CC[C@H](Nc2c(C(=O)Nc3ccccc3)nc(Br)c3cccnc23)CC1,–,–,–,–,–,0,–,–,–,2,2,–,1,–,–,1

# Now from value to compound, other results behind:
inhibition [1] [%],inhibition [9] [%],EC50 [12] [µM],IC50 [13] [µM],IC50 [14] [µM],inhibition [15] [%],Compound,IC50 [2] [µM],IC50 [3] [µM],IC50 [4] [µM],IC50 [5] [µM],IC50 [6] [µM],IC50 [7] [µM],IC50 [8] [µM],selectivity ratio [10],CC50 at 72 h [11] [µM],IC50 [16] [µM]
17,0,–,–,–,–,CN(C)CCCNc1c(C(=O)NCc2ccc(F)cc2)nc(Br)c2cccnc12,8,6,7,1,> 10,> 10,7,–,–,–
–,–,11.1,0.5,14,–,O=C(NCc1ccc(F)cc1)c1nc(Br)c2cccnc2c1O,–,–,–,–,> 20,> 20,15,7.2,80,–
7,8,–,–,–,1,Nc1ccc(Nc2c(C(=O)NCc3ccc(F)cc3)nc(Br)c3cccnc23)cc1,7,> 10,4,4,10,7,7,–,–,–
–,–,0.052,0.2,6.9,–,C[C@H](CO)Nc1nc(C(=O)NCc2ccc(F)cc2)c(O)c2ncccc12,–,–,–,–,–,–,> 20,1330,69,–
–,–,0.002,0.7,11,–,CS(=O)(=O)NCCCCCCN(c1nc(C(=O)NCc2ccc(F)cc2)c(O)c2ncccc12)S(C)(=O)=O,–,–,7,–,3,4,20,18500,37,–
–,–,11.8,13,> 111,–,CS(=O)(=O)Oc1c(C(=O)NCc2ccc(F)cc2)nc(Br)c2cccnc12,–,–,–,–,> 20,> 20,> 20,4,48,–
–,–,–,–,–,0,N[C@H]1CC[C@H](Nc2c(C(=O)NCCc3ccccc3)nc(Br)c3cccnc23)CC1,–,–,–,7,8.8,–,8,–,–,6
–,–,0.023,0.3,7.8,–,C[C@@H](CO)Nc1nc(C(=O)NCc2ccc(F)cc2)c(O)c2ncccc12,–,–,–,–,–,–,> 20,4650,107,–
